Consider 13 molecules from ChEMBL document CHEMBL1145081, “Effects of the substitution of Phe4 in the opioid peptide [D-Ala8]dynorphin A-(1-11)NH2” (J Med Chem, 2003).

pEC50, pKi: −log10 of the molar value.

The target of experiment [1] is T1, Opioid receptors; mu/kappa/delta (Homo sapiens) (UniProt P41145+P41143+P35372). The experiment can be described thus: Selectivity for kappa/Mu/Delta receptors was determined 1/1.7/90. It counts as protein assay.
Experiment [2] has as its target Kappa-type opioid receptor (Rattus norvegicus) (UniProt P34975). The experiment can be described thus: Inhibition of Forskolin-Stimulated Adenylyl Cyclase in CHO cells expressing Opioid receptor kappa 1 at 10 uM relative to 100 nM Dyn A-(1-13)NH(2). The class given is functional, cell-based. Summed up: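 Same κ-CHO forskolin (50 μM, 40 min, 37°) cyclic AMP assay, with phosphodiesterase and peptidase inhibitors. Maximal percent inhibition by peptide at 10 μM, expressed relative to the inhibition given by 100 nM Dyn A-(1-13)NH2. Cyclic AMP counts corrected for recovery using a [14C]cyclic AMP tracer.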

The target in experiment [3] is T2, Kappa-type opioid receptor (Rattus norvegicus, UniProt P34975). The experiment can be described thus: Inhibition of Forskolin-Stimulated Adenylyl Cyclase in CHO cells expressing Opioid receptor kappa 1. The class given is functional, cell-based. A digest of the protocol:
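CHO cells stably expressing cloned rat κ-opioid receptors. Cultures incubated 40 min at 37° with 50 μM forskolin and varying peptide concentrations. Present: 50 μM RO20-1724 (phosphodiesterase inhibitor), plus 10 μM bestatin, 30 μM captopril and 50 μM L-leucyl-L-leucine. [3H]cyclic AMP counted, with [14C]cyclic AMP added for recovery correction. Mean ± SEM, generally n ≥ 3, some n = 2.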

The target in a further experiment is Mu-type opioid receptor (Rattus norvegicus, UniProt P33535). In words: Binding affinity towards rat Opioid receptor mu 1 expressed in CHO cells of chinese hamster ovary was determined using [3H]DAMGO. It counts as cell-based. Summed up:
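[3H]DAMGO displacement on cloned rat μ-opioid receptors stably expressed in CHO cells. Nonspecific binding defined with 10 μM unlabeled DAMGO. Peptidase inhibitors (10 μM bestatin, 30 μM captopril, 50 μM L-leucyl-L-leucine) and 3 mM Mg2+ included. Mean ± SEM, at least three separate assays.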

The target of experiment [4] is T3, Delta-type opioid receptor (Mus musculus, UniProt P32300). In words: Binding affinity towards mouse Opioid receptor delta 1 expressed in CHO cells of chinese hamster ovary was determined using [3H]-[…] as radioligand. The class given is cell-based. Summed up:
(§1)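 Competition binding against [3H]DPDPE on cloned mouse δ-opioid receptors stably expressed in CHO cells. Nonspecific binding defined with 10 μM unlabeled DPDPE. Peptidase inhibitors present (10 μM bestatin, 30 μM captopril, 50 μM L-leucyl-L-leucine) plus 3 mM Mg2+. Mean ± SEM from at least three separate assays.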

In experiment [5] the target is T2, Kappa-type opioid receptor. In words: Binding affinity towards rat Opioid receptor kappa 1 expressed in CHO cells of chinese hamster ovary was determined using [3H]diprenorphine as radioligand. It counts as cell-based. A digest of the protocol: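 Cloned rat κ-opioid receptors stably expressed in CHO cells; affinity from competitive inhibition of [3H]diprenorphine binding. Nonspecific binding defined with 10 μM unlabeled Dyn A-(1-13)NH2. Assay buffer held 10 μM bestatin, 30 μM captopril, 50 μM L-leucyl-L-leucine and 3 mM Mg2+. Mean ± SEM, at least three separate assays.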

Experiment [6] deals with T1, Opioid receptors; mu/kappa/delta (Homo sapiens). The experiment can be described thus: Selectivity for kappa/Mu/Delta receptors was determined; 1/44/765. The class given is protein assay.
Experiment [7] shares this target. The experiment can be described thus: Selectivity for kappa/Mu/Delta receptors was determined; 1/14/>377. The class given is protein assay.
Experiment [8] deals with T3, Delta-type opioid receptor. The experiment can be described thus: Binding affinity towards mouse Opioid receptor delta 1 expressed in CHO cells of chinese hamster ovary was determined using [3H][…] as radioligand. It counts as cell-based. A digest of the protocol:
as §1

T3 sequence (P32300 whole entry): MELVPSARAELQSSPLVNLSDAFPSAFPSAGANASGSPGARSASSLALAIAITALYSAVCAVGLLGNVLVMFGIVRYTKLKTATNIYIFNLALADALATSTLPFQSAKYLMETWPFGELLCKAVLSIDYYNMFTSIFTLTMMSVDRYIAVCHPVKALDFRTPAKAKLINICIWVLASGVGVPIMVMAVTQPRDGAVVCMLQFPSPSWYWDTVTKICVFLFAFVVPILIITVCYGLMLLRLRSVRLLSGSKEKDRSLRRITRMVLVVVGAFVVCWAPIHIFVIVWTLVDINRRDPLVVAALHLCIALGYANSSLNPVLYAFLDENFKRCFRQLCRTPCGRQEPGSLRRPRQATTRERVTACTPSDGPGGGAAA
Kappa-type opioid receptor (Rattus norvegicus), sequence (P34975 whole entry): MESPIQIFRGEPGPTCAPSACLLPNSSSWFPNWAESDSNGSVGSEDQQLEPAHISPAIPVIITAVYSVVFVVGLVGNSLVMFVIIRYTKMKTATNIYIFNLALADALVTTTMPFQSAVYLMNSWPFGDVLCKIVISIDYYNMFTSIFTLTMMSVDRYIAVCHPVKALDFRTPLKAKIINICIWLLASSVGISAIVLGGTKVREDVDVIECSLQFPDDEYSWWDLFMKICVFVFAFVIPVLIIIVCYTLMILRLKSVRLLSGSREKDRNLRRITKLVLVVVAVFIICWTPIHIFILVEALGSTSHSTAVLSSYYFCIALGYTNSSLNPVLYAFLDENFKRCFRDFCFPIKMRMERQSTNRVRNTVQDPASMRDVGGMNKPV
T2 sequence (P34975 whole entry): as above
Mu-type opioid receptor, sequence (P33535 whole entry): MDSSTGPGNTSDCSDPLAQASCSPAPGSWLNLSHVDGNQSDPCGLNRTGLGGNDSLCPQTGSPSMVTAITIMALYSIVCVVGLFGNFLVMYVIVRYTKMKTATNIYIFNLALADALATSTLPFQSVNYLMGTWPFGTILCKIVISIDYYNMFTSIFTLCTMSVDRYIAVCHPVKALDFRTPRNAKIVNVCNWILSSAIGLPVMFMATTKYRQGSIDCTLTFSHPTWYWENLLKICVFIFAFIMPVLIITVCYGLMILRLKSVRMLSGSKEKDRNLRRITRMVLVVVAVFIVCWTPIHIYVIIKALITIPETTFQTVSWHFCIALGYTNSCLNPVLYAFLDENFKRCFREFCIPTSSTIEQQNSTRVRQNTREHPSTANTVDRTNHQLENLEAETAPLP
T1 sequence (P35372 whole entry, looked up): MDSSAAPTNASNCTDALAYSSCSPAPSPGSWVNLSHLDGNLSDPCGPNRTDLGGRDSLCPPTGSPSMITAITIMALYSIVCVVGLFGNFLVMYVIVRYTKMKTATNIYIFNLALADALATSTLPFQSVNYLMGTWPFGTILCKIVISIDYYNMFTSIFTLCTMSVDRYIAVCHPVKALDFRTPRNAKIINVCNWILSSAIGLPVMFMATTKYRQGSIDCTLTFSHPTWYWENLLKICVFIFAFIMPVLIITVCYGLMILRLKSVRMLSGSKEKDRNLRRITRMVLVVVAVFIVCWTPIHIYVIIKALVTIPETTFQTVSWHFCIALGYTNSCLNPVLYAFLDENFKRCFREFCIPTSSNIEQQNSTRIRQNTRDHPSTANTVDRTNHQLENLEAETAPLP
T1 sequence (P41143 whole entry, looked up): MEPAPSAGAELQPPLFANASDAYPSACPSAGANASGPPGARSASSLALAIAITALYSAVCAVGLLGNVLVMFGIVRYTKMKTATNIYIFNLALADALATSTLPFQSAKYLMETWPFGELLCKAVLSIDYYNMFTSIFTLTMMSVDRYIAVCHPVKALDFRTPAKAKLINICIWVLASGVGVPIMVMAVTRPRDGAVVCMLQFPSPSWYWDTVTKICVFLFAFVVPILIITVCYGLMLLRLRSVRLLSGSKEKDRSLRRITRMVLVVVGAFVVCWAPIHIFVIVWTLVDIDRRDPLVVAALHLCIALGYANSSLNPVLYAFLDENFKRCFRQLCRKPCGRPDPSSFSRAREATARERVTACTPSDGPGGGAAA
T1 sequence (P41145 whole entry, looked up): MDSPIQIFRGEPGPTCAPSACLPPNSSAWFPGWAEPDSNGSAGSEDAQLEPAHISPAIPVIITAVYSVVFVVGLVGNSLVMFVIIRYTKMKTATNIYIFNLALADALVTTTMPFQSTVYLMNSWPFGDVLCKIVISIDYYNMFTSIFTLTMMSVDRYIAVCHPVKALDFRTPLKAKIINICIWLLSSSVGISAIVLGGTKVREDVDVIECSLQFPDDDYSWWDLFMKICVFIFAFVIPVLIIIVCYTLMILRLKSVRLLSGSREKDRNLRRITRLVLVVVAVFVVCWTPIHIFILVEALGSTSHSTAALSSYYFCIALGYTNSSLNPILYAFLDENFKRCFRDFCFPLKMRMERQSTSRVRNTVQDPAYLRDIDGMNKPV

In the case of `CC(C)C[C@H](NC(=O)[C@@H](Cc1ccccc1)N(C)C(=O)CNC(=O)CNC(=O)[C@@H](N)Cc1ccc(O)cc1)C(=O)N[C@@H](CCCN=C(N)N)C(=O)N[C@@H](CCCN=C(N)N)C(=O)N[C@H](C)C(=O)N[C@@H](CCCN=C(N)N)C(=O)N1CCC[C@H]1C(=O)N[C@@H](CCCCN)C(N)=O`, the Ki ratio entry in [1] is listed as “kappa/mu/delta”. The Max response in experiment [2] stood at 99%.

`CC(C)C[C@H](NC(=O)[C@H](Cc1ccccc1)N(C)C(=O)CNC(=O)CNC(=O)[C@@H](N)Cc1ccc(O)cc1)C(=O)N[C@@H](CCCN=C(N)N)C(=O)N[C@@H](CCCN=C(N)N)C(=O)N[C@H](C)C(=O)N[C@@H](CCCN=C(N)N)C(=O)N1CCC[C@H]1C(=O)N[C@@H](CCCCN)C(N)=O` showed a pEC50 in experiment [3] (cho) of 8.45. Moreover, the negative logarithm of the Ki (pKi) at Mu-type opioid receptor (cho) is 8.99; in experiment [4] (cho), 7.25; in experiment [5] (cho) it was 9.21.

The molecule `CC(C)C[C@H](NC(=O)[C@]1(NC(=O)CNC(=O)CNC(=O)[C@@H](N)Cc2ccc(O)cc2)CCc2ccccc2C1)C(=O)N[C@@H](CCCNC(=N)N)C(=O)N[C@@H](CCCNC(=N)N)C(=O)N[C@H](C)C(=O)N[C@@H](CCCNC(=N)N)C(=O)N1CCC[C@H]1C(=O)N[C@@H](CCCCN)C(N)=O` gave a pEC50 in [3] of 6.24. For the same molecule, the negative-log Ki (pKi) is 7.05 on Mu-type opioid receptor, less than 5.00 in experiment [4] and 8.02 in [5].

The molecule `CC(C)C[C@H](NC(=O)[C@@H]1Cc2ccccc2CN1C(=O)CNC(=O)CNC(=O)[C@@H](N)Cc1ccc(O)cc1)C(=O)N[C@@H](CCCNC(=N)N)C(=O)N[C@@H](CCCNC(=N)N)C(=O)N[C@H](C)C(=O)N[C@@H](CCCNC(=N)N)C(=O)N1CCC[C@H]1C(=O)N[C@@H](CCCCN)C(N)=O` had a pEC50 in experiment [3] of 7.53. Further, the pKi at Mu-type opioid receptor was 6.69; in experiment [4], 5.44; in experiment [5], 8.33.

Consider `CC(C)C[C@H](NC(=O)[C@@]1(NC(=O)CNC(=O)CNC(=O)[C@@H](N)Cc2ccc(O)cc2)CCc2ccccc2C1)C(=O)N[C@@H](CCCN=C(N)N)C(=O)N[C@@H](CCCN=C(N)N)C(=O)N[C@H](C)C(=O)N[C@@H](CCCN=C(N)N)C(=O)N1CCC[C@H]1C(=O)N[C@@H](CCCCN)C(N)=O`, for which, in experiment [3], the negative logarithm of the EC50 (pEC50) was 7.14. In addition, the negative-log Ki (pKi) at Mu-type opioid receptor is 7.48; in experiment [4] it was less than 5.00; in experiment [5], 9.05. Further, in experiment [2], the Max response was 96%.

As to `CC(C)C[C@H](NC(=O)[C@@H]1Cc2ccccc2CN1C(=O)CNC(=O)CNC(=O)[C@@H](N)Cc1ccc(O)cc1)C(=O)N[C@@H](CCCN=C(N)N)C(=O)N[C@@H](CCCN=C(N)N)C(=O)N[C@H](C)C(=O)N[C@@H](CCCN=C(N)N)C(=O)N1CCC[C@H]1C(=O)N[C@@H](CCCCN)C(N)=O`, the Ki ratio entry in experiment [6] is listed as “kappa/mu/delta”. Besides, the Max response in experiment [2] was determined as 91%.

Consider `CC(C)C[C@H](NC(=O)C1(NC(=O)CNC(=O)CNC(=O)[C@@H](N)Cc2ccc(O)cc2)Cc2ccccc2C1)C(=O)N[C@@H](CCCN=C(N)N)C(=O)N[C@@H](CCCN=C(N)N)C(=O)N[C@H](C)C(=O)N[C@@H](CCCN=C(N)N)C(=O)N1CCC[C@H]1C(=O)N[C@@H](CCCCN)C(N)=O`, for which the pKi on Mu-type opioid receptor was 6.44; in experiment [4], less than 5.00; in experiment [5], 7.58. Moreover, the Ki ratio entry in [7] is “kappa/mu/delta”. Further, the Max response in [2] was 39%.

In turn, `CC(C)C[C@H](NC(=O)[C@]1(NC(=O)CNC(=O)CNC(=O)[C@@H](N)Cc2ccc(O)cc2)CCc2ccccc2C1)C(=O)N[C@@H](CCCN=C(N)N)C(=O)N[C@@H](CCCN=C(N)N)C(=O)N[C@H](C)C(=O)N[C@@H](CCCN=C(N)N)C(=O)N1CCC[C@H]1C(=O)N[C@@H](CCCCN)C(N)=O` showed a Max response in [2] of 74%.

Molecule `CC(C)C[C@H](NC(=O)[C@@](C)(Cc1ccccc1)NC(=O)CNC(=O)CNC(=O)[C@@H](N)Cc1ccc(O)cc1)C(=O)N[C@@H](CCCN=C(N)N)C(=O)N[C@@H](CCCN=C(N)N)C(=O)N[C@H](C)C(=O)N[C@@H](CCCN=C(N)N)C(=O)N1CCC[C@H]1C(=O)N[C@@H](CCCCN)C(N)=O` had a negative-log EC50 (pEC50) in experiment [3] (cho) of 7.44. The negative logarithm of the Ki (pKi) was 8.49 at Mu-type opioid receptor (cho), 6.80 in experiment [4] (cho) and 8.49 in experiment [5] (cho). In experiment [2], this molecule gave a Max response of 100%.

With `CC(C)C[C@H](NC(=O)[C@@H](CCc1ccccc1)NC(=O)CNC(=O)CNC(=O)[C@@H](N)Cc1ccc(O)cc1)C(=O)N[C@@H](CCCN=C(N)N)C(=O)N[C@@H](CCCN=C(N)N)C(=O)N[C@H](C)C(=O)N[C@@H](CCCN=C(N)N)C(=O)N1CCC[C@H]1C(=O)N[C@@H](CCCCN)C(N)=O`, in experiment [3] (cho), the negative-log EC50 (pEC50) is 8.28. Moreover, the pKi on Mu-type opioid receptor (cho) was 7.86; in [4] (cho), 6.72; in [5], 9.18. In addition, the Max response in [2] was determined as 95%.

The molecule `CC(C)C[C@H](NC(=O)[C@H](Cc1ccccc1)NC(=O)CNC(=O)CNC(=O)[C@@H](N)Cc1ccc(O)cc1)C(=O)N[C@@H](CCCN=C(N)N)C(=O)N[C@@H](CCCN=C(N)N)C(=O)N[C@H](C)C(=O)N[C@@H](CCCN=C(N)N)C(=O)N1CCC[C@H]1C(=O)N[C@@H](CCCCN)C(N)=O` had a negative-log EC50 (pEC50) in experiment [3] of 6.29. Also, the pKi was 6.91 on Mu-type opioid receptor, 8.05 in [5] and less than 5.00 in [8]. The molecule also came in with a Max response in experiment [2] of 73%.

Consider `CC(C)C[C@H](NC(=O)[C@H](CCc1ccccc1)NC(=O)CNC(=O)CNC(=O)[C@@H](N)Cc1ccc(O)cc1)C(=O)N[C@@H](CCCN=C(N)N)C(=O)N[C@@H](CCCN=C(N)N)C(=O)N[C@H](C)C(=O)N[C@@H](CCCN=C(N)N)C(=O)N1CCC[C@H]1C(=O)N[C@@H](CCCCN)C(N)=O`, for which, in experiment [3], the pEC50 is 7.33. Also, the pKi is 7.33 at Mu-type opioid receptor, 5.25 in experiment [4] and 8.76 in [5]. The same molecule had a Max response in [2] of 100%.

In [3] (cho), `CC(C)C[C@H](NC(=O)[C@@H](Cc1ccccc1)NC(=O)CNC(=O)CNC(=O)[C@@H](N)Cc1ccc(O)cc1)C(=O)N[C@@H](CCCN=C(N)N)C(=O)N[C@@H](CCCN=C(N)N)C(=O)N[C@H](C)C(=O)N[C@@H](CCCN=C(N)N)C(=O)N1CCC[C@H]1C(=O)N[C@@H](CCCCN)C(N)=O` gave a pEC50 of 8.91. Further, the negative-log Ki (pKi) at Mu-type opioid receptor (cho) is 8.38; in experiment [4] (cho) it was 8.18; in [5] (cho), 9.96. In experiment [2], this molecule returned a Max response of 100%.

The term pEC50 denotes the negative decadic logarithm of the EC50, by convention in mol/L. As a reminder, the pKi is the negative decadic logarithm of the Ki, by convention in mol/L.
